In ChEMBL document CHEMBL5252669, “Semisynthetic blasticidin S ester derivatives show enhanced antibiotic activity” (RSC Med Chem, 2023):
In brackets after ≈: the same amount, converted by molar mass. Activity calls are given as the source filed them. No cut-off for these calls is given here.

system: Candida albicans; experiment: Antifungal activity against Candida albicans assessed as zone of inhibition incubated for 18 hrs by spot on lawn assay; assay type: functional, organism-based; details: not given
Summary of the method: (§1)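 Overnight LB cultures diluted to OD600 0.01 in 0.7% LB top agar, overlaid on 1.5% LB agar; 5 mg mL−1 aqueous compound spotted at 35, 25, 10 and 5 μg with 1:1 water/methanol vehicle spot; 37 °C, 18 h; inhibition zone diameter measured by ruler.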

Question: For `COC(=O)[C@H]1O[C@@H](n2ccc(N)nc2=O)C=C[C@@H]1NC(=O)C[C@@H](N)CCN(C)C(=N)N`, which Activity is on record?
Answer: inactive

system: Enterococcus; experiment: Antibacterial activity against vancomycin-resistant Enterococcus assessed as zone of inhibition incubated for 18 hrs by spot on lawn assay; assay type: functional, organism-based; details: not given
Summary of the method: (§2)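 Spot-on-lawn assay. Plates of 1.5% agar in LB were overlaid with 0.7% LB agar seeded with overnight culture at 0.01 OD600. Aqueous 5 mg mL−1 solutions were spotted at 35, 25, 10 and 5 μg, with a 1:1 water/methanol vehicle spot. After 18 h at 37 °C, inhibition zone diameters were measured with a ruler.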

Question: Which Activity does the source give for `COC(=O)[C@H]1O[C@@H](n2ccc(N)nc2=O)C=C[C@@H]1NC(=O)C[C@@H](N)CCN(C)C(=N)N` here?
Answer: Active

system: Enterococcus faecalis; experiment: Antibacterial activity against Enterococcus faecalis ATCC 29212 assessed as zone of inhibition incubated for 18 hrs by spot on lawn assay; assay type: functional, organism-based; details: not given; summary of the method: as §1

Question: With `COC(=O)[C@H]1O[C@@H](n2ccc(N)nc2=O)C=C[C@@H]1NC(=O)C[C@@H](N)CCN(C)C(=N)N` as the compound, how does the Activity read?
Answer: Active

system: Staphylococcus aureus; experiment: Antibacterial activity against methicillin resistant Staphylococcus aureus assessed as zone of inhibition incubated for 18 hrs by spot on lawn assay; assay type: functional, organism-based; details: not given; summary of the method: as §2

Question: With `COC(=O)[C@H]1O[C@@H](n2ccc(N)nc2=O)C=C[C@@H]1NC(=O)C[C@@H](N)CCN(C)C(=N)N` as the compound, how does the Activity read?
Answer: Active

system: Staphylococcus aureus; experiment: Antibacterial activity against NorA deleted Staphylococcus aureus assessed as zone of inhibition incubated for 18 hrs by spot on lawn assay; assay type: functional, organism-based; details: not given; summary of the method: as §1

Question: With `COC(=O)[C@H]1O[C@@H](n2ccc(N)nc2=O)C=C[C@@H]1NC(=O)C[C@@H](N)CCN(C)C(=N)N` as the compound, how does the Activity read?
Answer: Active

system: Staphylococcus aureus; experiment: Antibacterial activity against Staphylococcus aureus assessed as zone of inhibition incubated for 18 hrs by spot on lawn assay; assay type: functional, organism-based; details: not given; summary of the method: as §1

Question: For `COC(=O)[C@H]1O[C@@H](n2ccc(N)nc2=O)C=C[C@@H]1NC(=O)C[C@@H](N)CCN(C)C(=N)N`, which Activity is on record?
Answer: Active

system: not listed separately; experiment: Cytotoxicity against human MRC5 cells incubated for 24 hrs by MTS assay; assay type: toxicity, cell-based; details: not given
Summary of the method: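 MRC-5 lung fibroblasts seeded 5000 per well; medium replaced with compound 16–192 μg mL−1 or matching 1:1 methanol:water vehicle; 24 h, then MTS 3–4 h; absorbance 490 nm; viability relative to untreated cells, normalized to vehicle; CC50 from two independent assays in duplicate, mean ± SD.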

Question: For `COC(=O)[C@H]1O[C@@H](n2ccc(N)nc2=O)C=C[C@@H]1NC(=O)C[C@@H](N)CCN(C)C(=N)N`, which CC50 at 24 h is on record?
Answer: 18.3 µg/mL (≈ 41.9 µM)

system: Staphylococcus aureus; experiment: Antibacterial activity against NorA deleted Staphylococcus aureus incubated for 16 hrs by broth microdilution method; assay type: functional, organism-based; details: 16 h
Summary of the method: (§3)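 Cation-adjusted Mueller-Hinton broth microdilution. Overnight cultures from single colonies were diluted to OD600 0.004. Final compound range was 256–2 μg mL−1 in 1:1 methanol/water vehicle, with doxycycline and vehicle controls. Plates were incubated 16 h at 37 °C. OD600 was normalized to controls, and MIC was the lowest concentration inhibiting >90% growth. Two biological replicates in duplicate; reported as a range.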

Question: For `COC(=O)[C@H]1O[C@@H](n2ccc(N)nc2=O)C=C[C@@H]1NC(=O)C[C@@H](N)CCN(C)C(=N)N`, which IC50 is on record?
Answer: 21.5 µg/mL (≈ 49.3 µM)

same assay, conditions: time 16 hrs

Question: Which MIC does the source give for `COC(=O)[C@H]1O[C@@H](n2ccc(N)nc2=O)C=C[C@@H]1NC(=O)C[C@@H](N)CCN(C)C(=N)N` here?
Answer: 32 µg/mL (≈ 73.3 µM)

system: Staphylococcus aureus; experiment: Antibacterial activity against wild type Staphylococcus aureus 8810 incubated for 16 hrs by broth microdilution method; assay type: functional, organism-based; details: Staphylococcus aureus, 8810, 16 h; summary of the method: as §3

Question: For `COC(=O)[C@H]1O[C@@H](n2ccc(N)nc2=O)C=C[C@@H]1NC(=O)C[C@@H](N)CCN(C)C(=N)N`, which IC50 is on record?
Answer: 11.4 µg/mL (≈ 26.1 µM)

same assay, conditions: Staphylococcus aureus, 8810; time 16 hrs

Question: With `COC(=O)[C@H]1O[C@@H](n2ccc(N)nc2=O)C=C[C@@H]1NC(=O)C[C@@H](N)CCN(C)C(=N)N` as the compound, how does the MIC read?
Answer: 32 µg/mL (≈ 73.3 µM)

system: Staphylococcus aureus; experiment: Antibacterial activity against methicillin resistant Staphylococcus aureus ATCC 43300 incubated for 16 hrs by broth microdilution method; assay type: functional, organism-based; details: ATCC 43300, 16 h; summary of the method: as §3

Question: With `COC(=O)[C@H]1O[C@@H](n2ccc(N)nc2=O)C=C[C@@H]1NC(=O)C[C@@H](N)CCN(C)C(=N)N` as the compound, how does the IC50 read?
Answer: 10.4 µg/mL (≈ 23.8 µM)

same assay, conditions: ATCC 43300, time 16 hrs

Question: With `COC(=O)[C@H]1O[C@@H](n2ccc(N)nc2=O)C=C[C@@H]1NC(=O)C[C@@H](N)CCN(C)C(=N)N` as the compound, how does the MIC read?
Answer: 16 µg/mL (≈ 36.7 µM)

system: Klebsiella pneumoniae; experiment: Antibacterial activity against Klebsiella pneumoniae ATCC 29665 incubated for 16 hrs by broth microdilution method; assay type: functional, organism-based; details: ATCC 29665, 16 h

Question: For `COC(=O)[C@H]1O[C@@H](n2ccc(N)nc2=O)C=C[C@@H]1NC(=O)C[C@@H](N)CCN(C)C(=N)N`, which IC50 is on record?
Answer: 34.3 µg/mL (≈ 78.6 µM)

same assay, conditions: ATCC 29665, time 16 hrs

Question: With `COC(=O)[C@H]1O[C@@H](n2ccc(N)nc2=O)C=C[C@@H]1NC(=O)C[C@@H](N)CCN(C)C(=N)N` as the compound, how does the MIC read?
Answer: 64 µg/mL (≈ 147 µM)

system: Pseudomonas aeruginosa; experiment: Antibacterial activity against MexAB-OprM deleted Pseudomonas aeruginosa incubated for 16 hrs by broth microdilution method; assay type: functional, organism-based; details: 16 h

Question: With `COC(=O)[C@H]1O[C@@H](n2ccc(N)nc2=O)C=C[C@@H]1NC(=O)C[C@@H](N)CCN(C)C(=N)N` as the compound, how does the IC50 read?
Answer: 35.1 µg/mL (≈ 80.4 µM)

same assay, conditions: time 16 hrs

Question: Which MIC does the source give for `COC(=O)[C@H]1O[C@@H](n2ccc(N)nc2=O)C=C[C@@H]1NC(=O)C[C@@H](N)CCN(C)C(=N)N` here?
Answer: 128 µg/mL (≈ 293 µM)

system: Acinetobacter baumannii; experiment: Antibacterial activity against Acinetobacter baumannii ATCC 17978 incubated for 16 hrs by broth microdilution method; assay type: functional, organism-based; details: ATCC 17978, 16 h

Question: With `COC(=O)[C@H]1O[C@@H](n2ccc(N)nc2=O)C=C[C@@H]1NC(=O)C[C@@H](N)CCN(C)C(=N)N` as the compound, how does the IC50 read?
Answer: 10.2 µg/mL (≈ 23.4 µM)

same assay, conditions: ATCC 17978, time 16 hrs

Question: Which MIC does the source give for `COC(=O)[C@H]1O[C@@H](n2ccc(N)nc2=O)C=C[C@@H]1NC(=O)C[C@@H](N)CCN(C)C(=N)N` here?
Answer: 32 µg/mL (≈ 73.3 µM)

system: Candida albicans; experiment: Antifungal activity against Candida albicans incubated for 16 hrs by broth microdilution method; assay type: functional; details: not given

Question: For `COC(=O)[C@H]1O[C@@H](n2ccc(N)nc2=O)C=C[C@@H]1NC(=O)C[C@@H](N)CCN(C)C(=N)N`, which MIC is on record?
Answer: > 256 µg/mL

system: Saccharomyces cerevisiae; experiment: Antifungal activity against Saccharomyces cerevisiae incubated for 16 hrs by broth microdilution method; assay type: functional; details: not given

Question: With `COC(=O)[C@H]1O[C@@H](n2ccc(N)nc2=O)C=C[C@@H]1NC(=O)C[C@@H](N)CCN(C)C(=N)N` as the compound, how does the MIC read?
Answer: 32 µg/mL (≈ 73.3 µM)

system: not listed separately; experiment: Selectivity index, ratio of CC50 for human MRC5 cells to IC50 for NorA deleted Staphylococcus aureus; assay type: toxicity; details: read-out: Ratio CC50/IC50

Question: With `COC(=O)[C@H]1O[C@@H](n2ccc(N)nc2=O)C=C[C@@H]1NC(=O)C[C@@H](N)CCN(C)C(=N)N` as the compound, how does the selectivity ratio read?
Answer: 0.8

system: not listed separately; experiment: Selectivity index, ratio of CC50 for human MRC5 cells to IC50 for Staphylococcus aureus; assay type: toxicity; details: read-out: Ratio CC50/IC50

Question: With `COC(=O)[C@H]1O[C@@H](n2ccc(N)nc2=O)C=C[C@@H]1NC(=O)C[C@@H](N)CCN(C)C(=N)N` as the compound, how does the selectivity ratio read?
Answer: 1.6

system: not listed separately; experiment: Selectivity index, ratio of CC50 for human MRC5 cells to IC50 for methicillin resistant Staphylococcus aureus; assay type: toxicity; details: read-out: Ratio CC50/IC50

Question: With `COC(=O)[C@H]1O[C@@H](n2ccc(N)nc2=O)C=C[C@@H]1NC(=O)C[C@@H](N)CCN(C)C(=N)N` as the compound, how does the selectivity ratio read?
Answer: 1.7

system: not listed separately; experiment: Selectivity index, ratio of CC50 for human MRC5 cells to IC50 for Enterococcus faecalis ATCC 29212; assay type: toxicity; details: read-out: Ratio CC50/IC50

Question: Which selectivity ratio does the source give for `COC(=O)[C@H]1O[C@@H](n2ccc(N)nc2=O)C=C[C@@H]1NC(=O)C[C@@H](N)CCN(C)C(=N)N` here?
Answer: 2

system: not listed separately; experiment: Selectivity index, ratio of CC50 for human MRC5 cells to IC50 for vancomycin-resistant Enterococcus; assay type: toxicity; details: read-out: Ratio CC50/IC50

Question: With `COC(=O)[C@H]1O[C@@H](n2ccc(N)nc2=O)C=C[C@@H]1NC(=O)C[C@@H](N)CCN(C)C(=N)N` as the compound, how does the selectivity ratio read?
Answer: 0.6

system: not listed separately; experiment: Selectivity index, ratio of CC50 for human MRC5 cells to IC50 for Klebsiella pneumoniae ATCC 29665; assay type: toxicity; details: read-out: Ratio CC50/IC50

Question: Which selectivity ratio does the source give for `COC(=O)[C@H]1O[C@@H](n2ccc(N)nc2=O)C=C[C@@H]1NC(=O)C[C@@H](N)CCN(C)C(=N)N` here?
Answer: 0.5

system: not listed separately; experiment: Selectivity index, ratio of CC50 for human MRC5 cells to IC50 for MexAB-OprM deleted Pseudomonas aeruginosa; assay type: toxicity; details: read-out: Ratio CC50/IC50

Question: With `COC(=O)[C@H]1O[C@@H](n2ccc(N)nc2=O)C=C[C@@H]1NC(=O)C[C@@H](N)CCN(C)C(=N)N` as the compound, how does the selectivity ratio read?
Answer: 0.5

system: not listed separately; experiment: Selectivity index, ratio of CC50 for human MRC5 cells to IC50 for Acinetobacter baumannii ATCC 17978; assay type: toxicity; details: read-out: Ratio CC50/IC50

Question: Which selectivity ratio does the source give for `COC(=O)[C@H]1O[C@@H](n2ccc(N)nc2=O)C=C[C@@H]1NC(=O)C[C@@H](N)CCN(C)C(=N)N` here?
Answer: 1.8

system: Enterococcus faecalis; experiment: Antibacterial activity against Enterococcus faecalis ATCC 29212 incubated for 20 hrs by broth microdilution method; details: ATCC 29212, 20 h

Question: For `COC(=O)[C@H]1O[C@@H](n2ccc(N)nc2=O)C=C[C@@H]1NC(=O)C[C@@H](N)CCN(C)C(=N)N`, which IC50 is on record?
Answer: 9.2 µg/mL (≈ 21.1 µM)

Question: And the MIC?
Answer: 16 µg/mL (≈ 36.7 µM)

system: Enterococcus; experiment: Antibacterial activity against vancomycin-resistant Enterococcus incubated for 20 hrs by broth microdilution method; details: not given

Question: What does the source list for `COC(=O)[C@H]1O[C@@H](n2ccc(N)nc2=O)C=C[C@@H]1NC(=O)C[C@@H](N)CCN(C)C(=N)N`?
Answer: IC50: 31 µg/mL (≈ 71 µM); MIC: 64 µg/mL (≈ 147 µM)
